Measurements published in ChEMBL document CHEMBL1157729, “Structure-activity relationship and mechanism of action studies of manzamine analogues for the control of neuroinflammation and cerebral infections” (J Med Chem, 2010).
In brackets after ≈: the same amount, converted by molar mass.

Key:
[1] = Selectivity index, ratio of IC50 for african green monkey (Cercopithecus aethiops) Vero cells to IC50 for chloroquine-sensitive Plasmodium falciparum; assay type: toxicity, cell-based
Vero = experiment: Cytotoxicity against african green monkey Vero cells after 48 hrs by neutral red assay; assay type: cell-based; settings: chlorocebus sabaeus
Method in brief: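 Vero cells seeded at 25,000/well and grown 24 h, then exposed to serially diluted samples for 48 h. Viable cells measured by neutral red assay, with doxorubicin as positive control. IC50 taken from dose-response curves.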

[2] = Antineuroinflammatory activity in LPS-stimulated rat neonatal microglia assessed as inhibition of PMA-induced TXB2 production preincubated 15 mins prior to PMA challenge measured after 70 mins; assay type: functional, cell-based
Plasmodium berghei [3] = experiment: Antiplasmodial activity against Plasmodium berghei NK65 infected in Swiss Webster mice (Mus musculus) assessed as inhibition of parasitaemia at 3.3 mg/kg, perorally administered 1 day after infection for 3 days measured after 5 days post infection; assay type: functional; settings: route oral
Method in brief: (§1)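 Male Swiss Webster mice (18-20 g, ≥5/group) inoculated i.p. with 2×10^7 P. berghei NK-65 parasitized RBC; oral dosing (100 μl, SSV or dilute HCl vehicle) once daily for 3 days from day 1; Giemsa-stained tail blood smears days 5–28; inhibition is % decrease versus untreated controls on day 5.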

Plasmodium berghei [4] = experiment: Antiplasmodial activity against Plasmodium berghei NK65 infected in Swiss Webster mice (Mus musculus) assessed as average parasitaemia at 10 mg/kg, perorally administered 1 day after infection for 3 days measured after 7 days post infection; assay type: functional; settings: route oral
Plasmodium berghei [5] = experiment: Antiplasmodial activity against Plasmodium berghei NK65 infected in Swiss Webster mice (Mus musculus) assessed as average parasitaemia at 10 mg/kg, perorally administered 1 day after infection for 3 days measured after 10 days post infection; assay type: functional; settings: route oral
Plasmodium berghei [6] = experiment: Antiplasmodial activity against Plasmodium berghei NK65 infected in Swiss Webster mice (Mus musculus) assessed as parasitaemia cure at 5 mg/kg, perorally administered 1 day after infection for 3 days measured after 28 days post infection; assay type: functional; settings: route oral
Plasmodium berghei [7] = experiment: Antiplasmodial activity against Plasmodium berghei NK65 infected in Swiss Webster mice (Mus musculus) assessed as inhibition of parasitaemia at 50 mg/kg, perorally administered 1 day after infection measured after 5 days post infection; assay type: functional; settings: route oral
Method in brief: (§2)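 Male Swiss Webster mice (18-20 g, ≥5/group) inoculated i.p. with 2×10^7 P. berghei NK-65 parasitized RBC, given a single oral dose (100 μl, SSV or dilute HCl vehicle); parasitemia by Giemsa-stained tail blood smears days 5–28; activity as % decrease versus untreated controls on day 5.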

Plasmodium berghei [8] = experiment: Antiplasmodial activity against Plasmodium berghei NK65 infected in Swiss Webster mice (Mus musculus) assessed as average parasitaemia at 3.3 mg/kg, perorally administered 1 day after infection for 3 days measured after 14 days post infection; assay type: functional; settings: route oral; method in brief: as §1
Plasmodium berghei [9] = experiment: Antiplasmodial activity against Plasmodium berghei NK65 infected in Swiss Webster mice (Mus musculus) assessed as average parasitaemia at 5 mg/kg, perorally administered 1 day after infection for 3 days measured after 14 days post infection; assay type: functional; settings: route oral
Plasmodium berghei [10] = experiment: Antiplasmodial activity against Plasmodium berghei NK65 infected in Swiss Webster mice (Mus musculus) assessed as average parasitaemia at 5 mg/kg, perorally administered 1 day after infection for 3 days measured after 21 days post infection; assay type: functional; settings: route oral
Plasmodium berghei [11] = experiment: Antiplasmodial activity against Plasmodium berghei NK65 infected in Swiss Webster mice (Mus musculus) assessed as average parasitaemia at 10 mg/kg, perorally administered 1 day after infection for 3 days measured after 28 days post infection; assay type: functional; settings: route oral; method in brief: as §1
Plasmodium berghei [12] = experiment: Antiplasmodial activity against Plasmodium berghei NK65 infected in Swiss Webster mice (Mus musculus) at 3.3 mg/kg, po; assay type: functional
Method in brief: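 Male Swiss Webster mice (18-20 g), at least 5 per group, inoculated i.p. with 2×10^7 P. berghei NK-65-parasitized red cells from a donor mouse. Oral dosing (100 μl, in SSV or 0.01 M HCl dilutions) from day one post-infection on a 3-day schedule (modified Peters test). Giemsa-stained tail-blood smears read from day 5 to day 28. Cure means no parasitemia through day 28.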

Plasmodium berghei [13] = experiment: Antiplasmodial activity against Plasmodium berghei NK65 infected in Swiss Webster mice (Mus musculus) at 5 mg/kg, po; assay type: functional
Plasmodium berghei [14] = experiment: Antiplasmodial activity against Plasmodium berghei NK65 infected in Swiss Webster mice (Mus musculus) assessed as average parasitaemia at 100 mg/kg, perorally administered 1 day after infection measured after 7 days post infection; assay type: functional; settings: route oral
Plasmodium berghei [15] = experiment: Antiplasmodial activity against Plasmodium berghei NK65 infected in Swiss Webster mice (Mus musculus) assessed as average parasitaemia at 200 mg/kg, perorally administered 1 day after infection measured after 7 days post infection; assay type: functional; settings: route oral
Plasmodium berghei [16] = experiment: Antiplasmodial activity against Plasmodium berghei NK65 infected in Swiss Webster mice (Mus musculus) assessed as average parasitaemia at 100 mg/kg, perorally administered 1 day after infection measured after 14 days post infection; assay type: functional; settings: route oral; method in brief: as §2
Plasmodium berghei [17] = experiment: Antiplasmodial activity against Plasmodium berghei NK65 infected in Swiss Webster mice (Mus musculus) assessed as average parasitaemia at 50 mg/kg, perorally administered 1 day after infection measured after 28 days post infection; assay type: functional; settings: route oral; method in brief: as §2
Plasmodium berghei [18] = experiment: Antiplasmodial activity against Plasmodium berghei NK65 infected in Swiss Webster mice (Mus musculus) assessed as parasitaemia cure at 100 mg/kg, perorally administered 1 day after infection measured after 28 days post infection; assay type: functional; settings: route oral
Method in brief: (§3)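 P. berghei NK-65 infection in male Swiss Webster mice (18-20 g; 2×10^7 parasitized erythrocytes i.p.; ≥5 per group). A single oral dose of 100 μl, diluted in SSV or 0.01 M HCl, then observation for toxicity signs and body weight. Parasitemia read from Giemsa-stained tail smears from day 5 through day 28. Mice free of parasitemia through day 28 counted as cured.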

Plasmodium berghei [19] = experiment: Antiplasmodial activity against Plasmodium berghei NK65 infected in Swiss Webster mice (Mus musculus) assessed as suppression of parasitaemia at 10 mg/kg, intraperitoneally administered 1 day after infection for 3 days measured after 5 days post infection relative to control; assay type: functional; settings: Plasmodium berghei, NK65, ip, route intraperitoneal
Mus musculus [20] = organism: Mus musculus; experiment: Toxicity in Plasmodium berghei NK65 infected Swiss Webster mice (Mus musculus) assessed as weight loss until day 5 of post infection; assay type: organism-based; settings: in vivo
Mus musculus [21] = experiment: Toxicity in Plasmodium berghei NK65 infected Swiss Webster mice (Mus musculus) assessed as behavioral change at 100 mg/kg, perorally; assay type: organism-based; parameters: dose 100 mg/kg, route oral; settings: in vivo, po; method in brief: as §3
HeLa [22] = experiment: Cell cycle arrest in human HeLa cells assessed as increase in S phase accumulation at 3 uM after 24 hrs by FACS analysis; assay type: functional
Mus musculus [23] = experiment: Toxicity in Plasmodium berghei NK65 infected Swiss Webster mice (Mus musculus) at 3 mg/kg, intraperitoneally administered as 10 doses measured after 3 days of inoculation; assay type: organism-based; parameters: dose 3 mg/kg, route intraperitoneal; settings: in vivo, ip, 72 h
Method in brief: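 Male Swiss Webster mice (18-20 g), 5 per group, were inoculated i.p. with 2×10^7 P. berghei NK-65 parasitized red cells. Compound was given i.p. at 10×3 mg/kg, with a vehicle-control group. Day of death, mean survival time and cure were recorded. Parasitemia was read on Giemsa-stained tail-blood smears (days 5, 7), with suppression relative to the control mean. Cure meant no parasitemia through day 28.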

HeLa [24] = experiment: Cell cycle arrest in human HeLa cells assessed as decrease in G2/M phase accumulation at 3 uM after 24 hrs by FACS analysis; assay type: functional; parameters: scale not given: the % may be the effect or the level left
HeLa [25] = experiment: Cell cycle arrest in human HeLa cells assessed as decrease in G2/M phase accumulation at 20 uM after 24 hrs by FACS analysis; assay type: functional; parameters: scale not given: the % may be the effect or the level left

Question: Which results are given for `O[C@]12C=C(c3nccc4c3[nH]c3ccccc34)[C@@H]3CCN(CCCC/C=C\CC1)C[C@@]31C[C@@H]3/C=C\CCCCN3[C@H]12` [MANZAMINE A]?
Answer: Ratio IC50 [1]: 44; IC50 (Vero): 0.2 µg/mL (≈ 0.364 µM); IC50 [2]: < 100 nM; inhibition in vivo at 3.3 mg/kg (Plasmodium berghei [3]): 88%; inhibition in vivo at 10 mg/kg (Plasmodium berghei [4]): 0.2%; inhibition in vivo at 10 mg/kg (Plasmodium berghei [5]): 0.4%; inhibition in vivo at 5 mg/kg (Plasmodium berghei [6]): 0%; inhibition in vivo at 50 mg/kg (Plasmodium berghei [7]): 100%; inhibition in vivo at 3.3 mg/kg (Plasmodium berghei [8]): 11.9%; inhibition in vivo at 5 mg/kg (Plasmodium berghei [9]): 13.5%; inhibition in vivo at 5 mg/kg (Plasmodium berghei [10]): 21.7%; inhibition in vivo at 10 mg/kg (Plasmodium berghei [11]): 3.3%; inhibition in vivo at 3.3 mg/kg (Plasmodium berghei [12]): > 30%; inhibition in vivo at 5 mg/kg (Plasmodium berghei [13]): > 30%; inhibition in vivo at 100 mg/kg (Plasmodium berghei [14]): 0%; inhibition in vivo at 200 mg/kg (Plasmodium berghei [15]): 0%; inhibition in vivo at 100 mg/kg (Plasmodium berghei [16]): 0%; inhibition in vivo at 50 mg/kg (Plasmodium berghei [17]): 6.25%; inhibition in vivo at 100 mg/kg (Plasmodium berghei [18]): 100%; inhibition in vivo at 10 mg/kg (Plasmodium berghei [19]): 100%; Activity (Mus musculus [20]): Toxic; Activity (Mus musculus [21]): Non-toxic; Activity (HeLa [22]): 56.2%; Activity (Mus musculus [23]): Non-toxic; Activity (HeLa [24]): 13%; Activity (HeLa [25]): 11.8%
